Shown are actives, neighbours in structure and some others; about 1.3% of the full set was active somewhere.
DDE Tn7 FP inh – inhibitors of Tn7 peptide binding to human fibrin DD(E); FP displacement of FITC-Tn7 peptide from fibrin DD(E); 0% = median of compound wells per plate; inhibition, % at 8.3 µM; actives 0.13% (n = 370,000); AID 720508;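 active means inhibition above the mean of compounds falling within the control limits plus 3 SD of them, cut at about 14% in these data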
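Assay system: Human fibrin DD(E) protein | Medium: Tris buffer with calcium and detergent, pH 7.8 | Reagent: 0.1 µM fluorescent Tn7 | Compound dosing: Single point at 8.3 µM | Times: 10 min preincubation, 3 h with tracer, room temperature | Detection: Fluorescence polarization of the labelled Tn7 tracer | Controls: Aha-Tn7 high control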
DDE Tn6 FP inh – disrupts Tn6 cyclic peptide binding to fibrin D-Dimer-E complex | P02675 | Fibrin DD(E) TRITC-Tn6 fluorescence polarization displacement | inhibition, % at 8.3 µM | actives 0.21% (n = 370,000);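 active means inhibition above a per-campaign cutoff: mean of compounds within control limits plus 3 SD, cut at about 15% in these data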
TCR CD3 inh – inhibitors of human TCR-CD3 interaction. TAMRA-labeled TCR probe fluorescence, biochemical. actives 0.37% (n = 360,000). inhibition, % at 9.4 µM. AID 651800; in the data active means inhibition above about 19%;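 further: recombinant mutant TCR 2C K166C tagged with TAMRA read by polarization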
HTRA1 inhibitor – inhibitors of human serine peptidase HTRA1 | Q92743 | recombinant HTRA1, FP-rhodamine activity-based probe, fluorescence polarization | inhibition, % at 5.96 µM | actives 0.5% (n = 340,000) | AID 504803; in the data active means inhibition above about 36%
Target sequence (Q92743 whole entry, looked up): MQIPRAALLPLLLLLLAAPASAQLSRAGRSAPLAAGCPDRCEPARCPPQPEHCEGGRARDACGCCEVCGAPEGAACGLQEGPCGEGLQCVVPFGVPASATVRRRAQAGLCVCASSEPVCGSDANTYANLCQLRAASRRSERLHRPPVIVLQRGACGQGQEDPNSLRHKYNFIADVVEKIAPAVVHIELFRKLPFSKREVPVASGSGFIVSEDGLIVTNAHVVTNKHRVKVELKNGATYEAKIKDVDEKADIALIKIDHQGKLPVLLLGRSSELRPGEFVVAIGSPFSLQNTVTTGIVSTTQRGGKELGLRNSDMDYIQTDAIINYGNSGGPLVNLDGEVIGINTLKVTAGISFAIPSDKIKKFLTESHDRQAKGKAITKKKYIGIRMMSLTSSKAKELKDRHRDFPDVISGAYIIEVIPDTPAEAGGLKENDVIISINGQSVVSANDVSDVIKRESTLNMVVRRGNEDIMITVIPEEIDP
ABHD4 inh – inhibits mouse alpha/beta hydrolase domain 4; inhibition, % at 8.92 µM; actives 0.54% (n = 370,000); purified mABHD4, FP-Rh probe fluorescence polarization; Q8VD66;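 active means inhibition exceeding the mean over every tested compound plus 3 SD, cut at about 30% in these data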
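Assay system: wild-type mouse ABHD4 protein; compound: single nominal dose of 8.92 µM, 0.89% DMSO final; schedule: 45 min + 60 min at 25 °C; measured by: FP readout, ex 525 nm / em 598 nm; evaluation: % inhibition of FP-Rh probe binding versus controls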
HTRA1 inh conf – HTRA1 (human) inhibition, confirmation; shares compounds with HTRA1 inhibitor; recombinant HTRA1, FP-rhodamine activity-based probe, fluorescence polarization; inhibition, % at 5.96 µM; actives 66% (n = 1,600); AID 540248;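 active means mean inhibition over three repeats above a set limit taken from the earlier primary screen, cut at about 37% in these data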;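 further: inhibitors block probe binding so polarization drops and inhibition rises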
Each line names hits and unclear results; the compound was inactive in the other large screens (follow-up assays come after a bar, where shown).

Cn1c(/C=N/Nc2nc3ccccc3[nH]2)nc2ccccc21	HTRA1 inhibitor 36 | HTRA1 inh conf 44
Cc1cc(N(CN2CCCC2=O)C(=O)c2ccc(OC(C)C)cc2)no1	none
Cc1cccc(NC(=S)N/N=C/c2cccc(O)c2)c1C	none
N#CCCC1CCCC=C1N(Cc1ccccc1)C(=O)C(Cl)Cl (stereo unspecified)	none (no result: HTRA1 inhibitor)
CCC(=O)NC(c1cccs1)c1cc([N+](=O)[O-])c2cccnc2c1OC (stereo unspecified)	none (no result: HTRA1 inhibitor)
O=C1CC(Nc2ccc(N3CCOCC3)cc2)C(=O)N1c1cccc(C(F)(F)F)c1 (stereo unspecified)	HTRA1 inhibitor 61 (no result: DDE Tn7 FP inh, DDE Tn6 FP inh, TCR CD3 inh, ABHD4 inh) | HTRA1 inh conf inactive
CC(=O)NC(c1ccc2ccccc2c1)c1ccc2cccnc2c1O (stereo unspecified)	HTRA1 inhibitor 52 | HTRA1 inh conf 68
Cc1ccc2nc(N3C(=O)C(O)=C(C(=O)c4ccc(C)o4)C3c3cccc(O)c3)sc2c1 (stereo unspecified)	none
CCOC(=O)C1CCCN(C2=C(NS(=O)(=O)c3ccc(Br)cc3)C(=O)c3ccccc3C2=O)C1 (stereo unspecified)	HTRA1 inhibitor 46 | HTRA1 inh conf 62
C=CCn1c(C)cc(-c2csc(NC)n2)c1C	HTRA1 inhibitor 42 | HTRA1 inh conf inactive
O=C(CSc1nnc(-c2cccnc2)n1-c1ccc(Cl)cc1)c1ccc(F)cc1	none (no result: TCR CD3 inh, HTRA1 inhibitor)
COc1cc(N=Nc2ccc(Br)cc2)cc(C=O)c1O	HTRA1 inhibitor 46 | HTRA1 inh conf 56
CC(N=Cc1cccc(O)c1O)c1ccccc1 (stereo unspecified)	HTRA1 inhibitor 66 (no result: DDE Tn7 FP inh, DDE Tn6 FP inh, TCR CD3 inh, ABHD4 inh) | HTRA1 inh conf 100
CCOC(=O)CNC(=O)C1CCC(CNS(=O)(=O)c2cccc3nsnc23)CC1 (stereo unspecified)	none
C[C@@H]1CC[C@]2(O[C@H](CCO)C[C@@H](O)[C@@H]2O)O1	none
CC(=O)N1CCN(c2ccc(NCc3ccc(-c4ccc(Br)cc4)o3)cc2)CC1	HTRA1 inhibitor 44 | HTRA1 inh conf inactive
C[C@@H]1O[C@@H](OC[C@H]2O[C@@H](Oc3c(-c4ccc(O)c(O)c4)oc4cc(O)cc(O)c4c3=O)[C@H](O)[C@@H](O)[C@@H]2O)[C@H](O)[C@H](O)[C@H]1O	none
Cc1noc(/C=C/c2ccc(-c3ccccc3Cl)o2)c1[N+](=O)[O-]	none (no result: DDE Tn7 FP inh, DDE Tn6 FP inh, TCR CD3 inh, ABHD4 inh)
CCN=C1SC(C(=O)NCCc2ccccc2)CC(=O)N1CC (stereo unspecified)	none
Oc1c(Cl)cc(Cl)cc1/C=C/c1ccc2cccc(O)c2n1	HTRA1 inhibitor 37 | HTRA1 inh conf 48
C/C(N=Nc1nc2ccccc2s1)=N\Nc1ccccc1O	HTRA1 inhibitor 68 | HTRA1 inh conf 74
Cc1ccc(S(=O)(=O)N2CCC(C(=O)O)CC2)cc1C(=O)O	none
COc1ccc(-n2c(C)cc(-c3csc(N)n3)c2C)cc1	HTRA1 inhibitor 39 | HTRA1 inh conf inactive
CC1(c2ccccc2Cl)NC(=O)N(CC(=O)N2CCc3ccccc3C2)C1=O (stereo unspecified)	none
Brc1cc2c(cc1/C=N/Nc1nc3ccccc3s1)OCO2	none
CCCn1c(/C=N/Nc2nc3ccccc3[nH]2)nc2ccccc21	none
CC(C)(C)CC(=O)Nc1nnc(-c2cccs2)s1	none
O=c1[nH][nH]c(=O)c2cc([N+](=O)[O-])ccc12	none
Oc1c(C(Nc2nccs2)c2ccc(C(F)(F)F)cc2)ccc2cccnc12 (stereo unspecified)	HTRA1 inhibitor 43 | HTRA1 inh conf 54
O=c1cc(CSc2nc(NCc3ccccc3)c3ccccc3n2)nc2ccc(Cl)cn12	none
O=C(Nc1ccc2nc(-c3ccco3)c(-c3ccco3)nc2c1)N1CCN(c2ccccn2)CC1	TCR CD3 inh 34, HTRA1 inhibitor 43, ABHD4 inh 30 | HTRA1 inh conf inactive
C(=N\NC1=Nc2cccc3cccc1c23)/c1ccccn1	HTRA1 inhibitor 49 | HTRA1 inh conf 50
Nc1cc(N)cc(-c2nc3ccccc3[nH]2)c1	HTRA1 inhibitor 47 | HTRA1 inh conf inactive
CCCCC(=O)NC(c1ccc(Cl)cc1)c1ccc2cccnc2c1O (stereo unspecified)	HTRA1 inhibitor 40 | HTRA1 inh conf 44
O=C1C=CC(=O)N1c1ccc(Nc2ccccc2)cc1	HTRA1 inhibitor 53 | HTRA1 inh conf inactive
CC(=O)Nc1sc2c(c1-c1nc3ccccc3s1)CCN(C(C)C)C2	none (no result: DDE Tn7 FP inh, DDE Tn6 FP inh, TCR CD3 inh, ABHD4 inh)
COc1ccc(Nc2nnc(-c3ccncc3)s2)cc1Cl	none
Cc1nc(NCCc2ccccc2)sc1C(=O)O	none
CC(=O)Oc1cc(C(=O)OCC(=O)NC23CC4CC(CC(C4)C2)C3)cc(OC(C)=O)c1OC(C)=O	TCR CD3 inh 49, HTRA1 inhibitor 66 | HTRA1 inh conf 75
COc1ccc(OC)c(-c2nc(CN(C)C(C)c3ccncn3)c(C)o2)c1 (stereo unspecified)	none
Cc1ccc(C(NC(=O)C(C)C)c2cc([N+](=O)[O-])c3cccnc3c2O)cc1 (stereo unspecified)	HTRA1 inhibitor 37 | HTRA1 inh conf 65
COC(=O)c1sc(NC(=O)COc2ccc(OC)cc2)nc1C	none
CC(C)CC(=O)NC(c1cccs1)c1ccc2cccnc2c1O (stereo unspecified)	HTRA1 inhibitor 43 (no result: DDE Tn7 FP inh, DDE Tn6 FP inh, TCR CD3 inh, ABHD4 inh) | HTRA1 inh conf 38
c1cc2c3c(cccc3c1)NC1(CCC3(CC1)Nc1cccc4cccc(c14)N3)N2	HTRA1 inhibitor 56 | HTRA1 inh conf 55
CCCCNCCOc1ccccc1-c1ccccc1	none
Cn1cc(CN2CCC(n3nccc3NC(=O)c3ccccc3Cl)CC2)c2ccccc21	none
CCCCC(=O)NC(c1ccc(N(CC)CC)cc1)c1ccc2cccnc2c1O (stereo unspecified)	HTRA1 inhibitor 60 | HTRA1 inh conf 66
Cc1ccc(S(=O)(=O)NC(=O)Nc2ccc(N(C)C)cc2)cc1	HTRA1 inhibitor 44 | HTRA1 inh conf 45
COc1ccccc1NS(=O)(=O)c1cc(N)ccc1N1CCOCC1	HTRA1 inhibitor 37 | HTRA1 inh conf inactive
CC1CCCC(C)N1C(=O)COC(=O)CCC(=O)c1ccc(F)cc1 (stereo unspecified)	none
CCCC(=O)NC(c1ccc(Cl)cc1)c1ccc2cccnc2c1O (stereo unspecified)	HTRA1 inhibitor 46 | HTRA1 inh conf 48
CCCN1CCC(=O)NC1=S	none
Cc1ccc(C(C)C)c(OCc2ccc(C(=O)N/N=C/c3cccc(O)c3O)cc2)c1	HTRA1 inhibitor 83 | HTRA1 inh conf 78
Oc1c(CN2CCN(c3ccccn3)CC2)cc(Cl)c2cccnc12	HTRA1 inhibitor 39 (no result: DDE Tn7 FP inh, DDE Tn6 FP inh, TCR CD3 inh, ABHD4 inh) | HTRA1 inh conf 58
COc1cc(NS(=O)(=O)c2ccc(NC(=O)c3ccc(Cl)cc3Cl)cc2)ncn1	none
Cc1cc(=O)oc2cc(NC(=O)Cc3ccccc3)ccc12	none
Cc1nc2ccccc2n1CC(=O)c1ccccc1	none
C=CCN(c1ccccc1)S(=O)(=O)c1cccc(C(=O)NNC(=O)c2ccccc2O)c1	none
COc1ccccc1NC(=O)CSc1nnc(C)n1CCc1ccccc1	none
O=C(CN1C(=O)/C(=C/c2ccccc2)SC1=S)NNC(=O)c1ccccc1O	HTRA1 inhibitor 55 | HTRA1 inh conf 42
CCCc1cc(=O)n2[nH]c(NCc3ccc(OC)cc3)nc2n1	none
CC(C)CN=Cc1c(O)c([N+](=O)[O-])cc2oc3c(c12)CCCC3	HTRA1 inhibitor 44 | HTRA1 inh conf 43

High-throughput results from PubChem BioAssay.
